What was measured:
[1] = tested on: Brassica rapa subsp. oleifera; test: Inhibition of Brassica rapa subsp. oleifera at 100 mg/L; format: functional
In short: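 Rape (Brassica campestris L.) root growth assay, per the group's earlier published method; compound tested at 100 mg L-1; read-out is root length inhibition (%); monosulfuron used as reference herbicide.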

[2] = tested on: Brassica rapa subsp. oleifera; test: Inhibition of Brassica rapa subsp. oleifera root growth at 10 mg/L; format: functional
[3] = target: T1, Acetolactate synthase, chloroplastic (Arabidopsis thaliana) (UniProt P17597); test: Inhibition of Arabidopsis thaliana AHAS at 100 mg/L colorimetric assay
T1 sequence (whole entry): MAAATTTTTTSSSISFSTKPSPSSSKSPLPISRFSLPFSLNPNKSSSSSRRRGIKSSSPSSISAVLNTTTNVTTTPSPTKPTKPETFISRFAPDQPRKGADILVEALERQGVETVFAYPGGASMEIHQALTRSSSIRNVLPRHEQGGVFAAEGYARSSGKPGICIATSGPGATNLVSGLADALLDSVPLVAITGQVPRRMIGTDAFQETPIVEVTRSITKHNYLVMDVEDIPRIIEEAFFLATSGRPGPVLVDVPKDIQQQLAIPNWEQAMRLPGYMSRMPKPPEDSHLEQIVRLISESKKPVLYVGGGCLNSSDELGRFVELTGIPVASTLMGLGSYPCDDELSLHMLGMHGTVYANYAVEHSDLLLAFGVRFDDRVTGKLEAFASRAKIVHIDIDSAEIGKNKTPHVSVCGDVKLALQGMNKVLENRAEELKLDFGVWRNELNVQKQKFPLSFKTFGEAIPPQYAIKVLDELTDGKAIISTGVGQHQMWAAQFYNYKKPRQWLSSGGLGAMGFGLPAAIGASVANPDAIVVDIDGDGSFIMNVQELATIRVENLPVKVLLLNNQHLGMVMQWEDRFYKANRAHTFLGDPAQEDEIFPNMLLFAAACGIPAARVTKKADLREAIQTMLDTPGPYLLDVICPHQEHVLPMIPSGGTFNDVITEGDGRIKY
In short: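 Expressed and purified A. thaliana AHAS tested at a single concentration of 100 mg L-1. Enzyme activity was read by a colorimetric method described earlier, and the result is given as percent inhibition of AtAHAS activity.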

Structure (SMILES)	inhibition at 100 µg/mL [1] [%]	inhibition at 10 µg/mL [2] [%]	inhibition [3] [%]
Cc1ccc2c(c1)C(=O)C(=O)N2	80	13	50
O=C1Nc2ccc(F)cc2C1=O [5-FLUOROISATIN]	88	52	65
O=C1Nc2c(I)cccc2/C1=N/NC(=O)c1cccc(F)c1	81	51	75
O=C(N/N=C1\C(=O)N(Cc2ccc(Cl)cc2Cl)c2ccccc21)c1ccccc1	6	0	50
CN1C(=O)C(=O)c2cc([N+](=O)[O-])ccc21	33	2	25
O=C1Nc2ccccc2/C1=N/Nc1ncccc1Cl	19	0	70
CN1C(=O)C(=O)c2cc(Cl)ccc21	53	20	60
O=C(N/N=C1\C(=O)N(Cc2ccc(F)cc2)c2ccccc21)c1ccccc1	15	0	80
Cc1ccnc(NC(=O)NS(=O)(=O)c2ccccc2C(=O)O)n1 [MONOSULFURON]	78	64	90
O=C(N/N=C1\C(=O)N(Cc2cccc(F)c2)c2ccccc21)c1ccccc1	40	0	95
CN1C(=O)C(=O)c2ccccc21	24	7	50
CC(C)(C)c1ccc(CN2C(=O)/C(=N\NC(=O)c3ccccc3)c3ccccc32)cc1	15	0	60
Cc1cc(Cl)cc2c1NC(=O)C2=O	65	10	65
O=C1Nc2ccc([N+](=O)[O-])cc2C1=O [5-NITROISATIN]	82	7	60
CN1C(=O)C(=O)c2cccc(Cl)c21	59	31	80
O=C1Nc2ccc(Cl)cc2C1=O	95	28	55
Cc1cc(C)n(CC(=O)N/N=C2\C(=O)Nc3ccccc32)n1	27	0	35

Structure (SMILES)	inhibition at 100 µg/mL [1] [%]	inhibition at 10 µg/mL [2] [%]	inhibition [3] [%]
O=C1Nc2ccccc2/C1=N/O	55	0	45
O=C1Nc2c(Cl)cccc2C1=O	83	51	70
N#Cc1ccc(CN2C(=O)/C(=N\NC(=O)c3ccccc3)c3ccccc32)cc1	48	2	20
CN1C(=O)C(=O)c2cc(F)ccc21	59	19	60
O=C1Nc2ccc(I)cc2C1=O [5-IODOISATIN]	92	31	70
O=C1Nc2ccc(C(F)(F)F)cc2C1=O	93	27	60
O=C1Nc2c(I)cccc2/C1=N/NC(=O)c1ccccc1O	25	0	95
Cc1nc(C)c(C(=O)N/N=C2\C(=O)Nc3ccccc32)s1	21	0	30
O=C1Nc2ccccc2C1=O [ISATIN]	52	24	70
CN1C(=O)C(=O)c2cc(I)ccc21	27	13	60
O=C1Nc2ccc(S(=O)(=O)O)cc2C1=O	18	4	10
Cc1ccccc1CN1C(=O)/C(=N\NC(=O)c2ccccc2)c2ccccc21	0	0	50
O=C1Nc2c(Br)cccc2/C1=N/NC(=O)c1cccc(F)c1	16	0	60
O=C1Nc2c(Br)cccc2/C1=N/NC(=O)c1ccccc1F	39	14	95
Cc1ccc2c(c1)C(=O)C(=O)N2C	26	14	75
COc1ccc2c(c1)C(=O)C(=O)N2 [5-METHOXYISATIN]	30	20	60

— ChEMBL document CHEMBL3045582, “Chemical synthesis, in vitro acetohydroxyacid synthase (AHAS) inhibition, herbicidal activity, and computational studies of isatin derivatives” (2011)
